Hits are enriched below; roughly 0.55% of the tested compounds scored in any of these assays.
OXTR potentiate: human OXTR potentiators, primary screen, fluorescence, CHO-OTR cells, Fluo-8 calcium; AID 2445, 2010; Oxytocin receptor (Homo sapiens), P30559; actives 0.061% (n = 320,000); Fluo-8 calcium fluorescence, potentiator mode; 0% = oxytocin EC15, 100% = EC100; activation, % at 3 µM;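 active means activation above that plate's cutoff, the mean activation of tested compounds plus 3 SD, cut at about 6.6% in these data, passing the limit was not always enough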
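Material: CHO-OTR cells, human receptor; compound dosing: single dose, 3.0 µM nominal final compound concentration; schedule: 6 min compound pre-incubation at room temperature, 100 s kinetic read; measured by: kinetic Fluo-8 calcium fluorescence; read-out basis: % activation vs EC15 and EC100 oxytocin; controls: EC15 oxytocin alone as 0%, 75 nM oxytocin as 100%; replicates: singlicate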
TRPML3 agonist: human TRPML3 channel agonists, primary screen, cell-based, HEK293 TRPML3-YFP, Fluo-8 calcium fluorescence, 3 µM; Mucolipin-3 (Homo sapiens), Q8TDD5; 100% = the carbachol control signal; activation, % at 3 µM; actives 0.29% (n = 220,000);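 active means activation above its plate's cutoff, the mean activation of the plate's test wells plus 3 SD, cut at about 12% in these data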
Target sequence (Q8TDD5 whole entry, looked up): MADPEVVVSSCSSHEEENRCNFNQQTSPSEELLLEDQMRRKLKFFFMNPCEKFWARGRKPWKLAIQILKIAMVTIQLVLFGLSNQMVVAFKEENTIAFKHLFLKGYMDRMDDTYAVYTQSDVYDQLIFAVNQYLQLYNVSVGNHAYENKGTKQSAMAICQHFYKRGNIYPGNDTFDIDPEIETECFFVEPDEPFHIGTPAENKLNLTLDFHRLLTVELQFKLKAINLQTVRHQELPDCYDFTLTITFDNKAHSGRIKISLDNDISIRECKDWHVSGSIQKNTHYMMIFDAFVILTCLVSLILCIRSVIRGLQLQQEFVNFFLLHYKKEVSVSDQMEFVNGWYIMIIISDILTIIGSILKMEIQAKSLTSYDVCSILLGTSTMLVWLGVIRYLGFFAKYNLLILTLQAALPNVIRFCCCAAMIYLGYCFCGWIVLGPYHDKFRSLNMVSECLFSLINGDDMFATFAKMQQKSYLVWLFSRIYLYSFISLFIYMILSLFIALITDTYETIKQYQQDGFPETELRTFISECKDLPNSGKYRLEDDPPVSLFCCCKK
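Material: HEK293 cells stably carrying human TRPML3-YFP; compound dosing: single dose, 3 µM final nominal compound, 0.3% DMSO final; incubation: 1-h 37 °C dye load, 5-s basal, 120-s post-compound reads; technique: Fluo-8 intracellular calcium fluorescence, excitation 470-495 nm, emission 515-575 nm; read-out basis: percent activation from peak-to-basal fluorescence ratio, scaled between DMSO and carbachol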
OXTR agonist: human OXTR agonists, primary screen, fluorescence, CHO-OTR cells, Fluo-8 calcium | actives 0.32% (n = 320,000) | Fluo-8 calcium fluorescence; normalized: DMSO 0%, oxytocin 100% | AID 2435, 2010 | activation, % at 3 µM;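 active means activation above the mean of all tested compounds plus 3 SD, cutoff set per screening run, cut at about 20% in these data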;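 further: peak over basal fluorescence ratio from a 100 s FLIPR kinetic read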
zfTRPN1 agonist: zebrafish TRPN1 channel agonists, primary screen, cell-based, HEK293, calcium fluorescence | transient receptor potential cation channel N1 (TRPN1/NompC), Danio rerio | HEK293 zebrafish TRPN1-YFP, Fluo-8 calcium fluorescence; 100% = response to 87 µM carbachol | activation, % at 3 µM | actives 0.18% (n = 220,000) | AID 1424, 2008;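 active means activation above its plate's cutoff, the mean activation of test wells on that plate plus 3 SD, cut at about 19% in these data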
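Material – zebrafish TRPN1-YFP in HEK293 cells · Doses – 3 µM single point · Schedule – dye 1 h 37 °C plus 30 min RT · Signal – Fluo-8 calcium fluorescence, excitation 470-495 nm, emission 515-575 nm · Read-out – % activation versus carbachol response · Control set – carbachol high, DMSO low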
V1aR counter: agonists of human V1a receptor, primary screen, counter-screen for OXTR agonist project, fluorescence, CHO-V1R cells | activation, % at 3 µM | Fluo-8 calcium fluorescence, agonist mode; 0% DMSO, 100% 3 nM vasopressin | actives 0.25% (n = 320,000) | AID 2797, 2010 | Vasopressin V1a receptor (Homo sapiens), P37288;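 active means activation above the mean activation of all tested compounds plus 3 SD, per screening run, cut at about 20% in these data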;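 further: signal is peak over basal fluorescence ratio across a 100 second FLIPR read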
V1R ag confirm: V1a receptor agonists, calcium signal, confirmation, Fluo-8 calcium fluorescence, CHO-V1R cells. shares compounds with V1aR counter. activation, % at 3 µM. AID 434964, 2010. actives 20% (n = 180). agonist;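 active means average activation exceeds primary screen hit cutoff, cut at about 21% in these data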;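 further: peak over basal fluorescence ratio during a 100 s FLIPR read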
OXTR ag counter: human OXTR agonists, counter-screen for V1R agonist project, fluorescence, CHO-OTR cells, triplicate; shares compounds with V1aR counter; Fluo-8 calcium fluorescence; activation, % at 3 µM; actives 10% (n = 180); AID 434969, 2010;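 active means mean activation over three repeats above the cutoff from the earlier oxytocin receptor agonist screen, cut at about 20% in these data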;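 further: peak over minimum fluorescence ratio within a 100 second FLIPR read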
Large screens that a line does not name were inactive (follow-up assays come after a bar, where shown).

COc1ccccc1CN1C[C@@H]2C[C@@H](c3[nH]c4c(C)cccc4c3C)N3CCC[C@@]23C1=O	V1aR counter 35 | V1R ag confirm inactive | OXTR ag counter inactive
O=S(=O)(c1ccc(N2CCC(c3ccc(Cl)cc3)=N2)cc1)N(CCO)CCO	none
CC(C)C(C(=O)Nc1ccncc1)c1ccc(Cl)cc1 (stereo unspecified)	V1aR counter 27 (no result: TRPML3 agonist, zfTRPN1 agonist) | V1R ag confirm inactive | OXTR ag counter inactive
Cc1ccc(C(C)NC(=S)NCc2ccc(F)cc2)c(C)c1 (stereo unspecified)	V1aR counter 23 (no result: TRPML3 agonist, zfTRPN1 agonist) | V1R ag confirm inactive | OXTR ag counter inactive
C=CC[C@H](CC(=O)N[C@H](CO)Cc1ccccc1)C(=O)N[C@H](COC(=O)[C@@H](CC=C)CC(=O)OC(C)(C)C)Cc1c[nH]c2ccccc12	none (no result: TRPML3 agonist, zfTRPN1 agonist)
COc1ccccc1NC(=O)CCCN1C(=O)C(c2ccccc2)Oc2cccnc21 (stereo unspecified)	none (no result: TRPML3 agonist, zfTRPN1 agonist)
O=C(CSc1nnc2ccccn12)NNC(=O)c1ccc(Br)cc1	none
C=C1c2ccccc2NC(=S)N1Cc1ccc2c(c1)OCO2	none
Cc1ccc(C(=O)NC(=S)N2CCCC2)cc1	none (no result: TRPML3 agonist, zfTRPN1 agonist)
CC(NC(=O)Nc1ccc([N+](=O)[O-])cc1)C(c1ccccc1)N1CCOCC1 (stereo unspecified)	V1aR counter 52 | V1R ag confirm 26 | OXTR ag counter inactive
CC[n+]1ccccc1/C=C1\Sc2ccc(C)cc2N1C	none (no result: TRPML3 agonist, zfTRPN1 agonist)
COc1ccc(C(=O)Nc2ccccc2)cc1NC(=O)c1ccc([N+](=O)[O-])cc1	none (no result: TRPML3 agonist, zfTRPN1 agonist)
O=C(CSc1nc2ccccc2s1)NCc1cc([N+](=O)[O-])ccc1O	none (no result: TRPML3 agonist, zfTRPN1 agonist)
CCOC(=O)c1ccc(S(=O)(=O)N2CCC(C(=O)NCC3CCCCC3)CC2)cc1	none (no result: TRPML3 agonist, zfTRPN1 agonist)
COc1cccc(/C=N/Nc2nc(Nc3ccccc3)nc(-n3nc(C)cc3C)n2)c1O	V1aR counter 21 | V1R ag confirm inactive | OXTR ag counter inactive
COc1cc(C(=O)NNC(=S)NC(=O)c2ccccc2C)cc(OC)c1OC	V1aR counter 29 | V1R ag confirm inactive | OXTR ag counter inactive
Cc1cccc(N/C(N)=N/c2nc(C)cc(C)n2)c1	V1aR counter 21 | V1R ag confirm inactive | OXTR ag counter inactive
COc1ccc(OC)c(/C=C/C(=O)NCCc2nc3ccccc3[nH]2)c1	none
Cc1ccc2c(c1)N(CC(=O)N1CCCCC1)C(=O)C(C)O2 (stereo unspecified)	none (no result: TRPML3 agonist, zfTRPN1 agonist)
CC(C)=CCN1CCN(Cc2coc3ccc(C)cc3c2=O)CC1CCO (stereo unspecified)	none (no result: TRPML3 agonist, zfTRPN1 agonist)
CCCCCCCCCCOC(=O)Cn1c(COc2ccccc2OC)[n+](C)c2ccccc21	V1aR counter 56 (no result: TRPML3 agonist, zfTRPN1 agonist) | V1R ag confirm inactive | OXTR ag counter inactive
C/C(=N/NC(=O)c1ccncc1)c1cc2ccc(O)cc2oc1=O	V1aR counter 30 | V1R ag confirm 584 | OXTR ag counter 700
CN(C)/N=C/c1ccc(Sc2ccccc2[N+](=O)[O-])o1	none
O=C(Nc1ccc(F)cc1)c1ccccc1S(=O)(=O)c1ccccc1[N+](=O)[O-]	none
CCOC(=O)C(CC(=O)O)=C(c1ccccc1)c1ccccc1	V1aR counter 21 (no result: TRPML3 agonist, zfTRPN1 agonist) | V1R ag confirm inactive | OXTR ag counter inactive
CC(C)(C)c1ccc2c(c1)OC(C(=O)N/N=C/c1ccc([N+](=O)[O-])o1)CO2 (stereo unspecified)	none
O=C(CCCC(=O)NCC1CCCO1)NCC1CCCO1 (stereo unspecified)	V1aR counter 20 | V1R ag confirm inactive | OXTR ag counter inactive
Cc1cc(NCc2ccccc2)nc2ccccc12	V1aR counter 32 | V1R ag confirm inactive | OXTR ag counter inactive
COCCN1C(=O)/C(=C/c2ccc(N3CCCC3)cc2)SC1=S	V1aR counter 28 | V1R ag confirm 99 | OXTR ag counter 76
CC(C)CSC1=NSC2=NC(=O)/C(=C\c3ccccc3)C(=N)N12	none
COC(=O)C(/C=N/OCc1ccc([N+](=O)[O-])cc1)NC(=O)c1ccccc1 (stereo unspecified)	V1aR counter 25 | V1R ag confirm inactive | OXTR ag counter inactive
Nc1nc(-c2ccccn2)nc(N)c1Cc1ccc(Cl)cc1Cl	V1aR counter 22 | V1R ag confirm inactive | OXTR ag counter inactive
COc1ccc(C(=O)NC(=S)NNC(=O)c2ccccc2O)cc1	none (no result: TRPML3 agonist, zfTRPN1 agonist)
O=C(CSc1ccc(S(=O)(=O)N2CCOCC2)cn1)Nc1ccc(F)c(F)c1	none (no result: TRPML3 agonist, zfTRPN1 agonist)
CCOc1ccc(CONS(=O)(=O)c2ccc(NC(C)=O)cc2)cc1Cl	V1aR counter 23 | V1R ag confirm inactive | OXTR ag counter inactive
COc1ccc(/C=C2/CCc3ccccc3C2=O)cc1CN1CCOCC1	none
O=C(Nc1cc(S(=O)(=O)N2CCCCC2)ccc1N1CCOCC1)c1ccc(C(F)(F)F)cc1	none (no result: TRPML3 agonist, zfTRPN1 agonist)
Cc1ccc2sc(N(CCCN(C)C)C(=O)CCS(=O)(=O)c3ccccc3)nc2c1C	V1aR counter 24 (no result: TRPML3 agonist, zfTRPN1 agonist) | V1R ag confirm inactive | OXTR ag counter inactive
CC(C)S(=O)(=O)c1cnc(N2CCOCC2)nc1N	none
COc1ccc(OC)c2sc(N(CCCN(C)C)C(=O)CCS(=O)(=O)c3ccccc3)nc12	none (no result: TRPML3 agonist, zfTRPN1 agonist)
CCCN(CC1CC1)C(=S)NC(=O)c1ccc(S(=O)(=O)N2CCOCC2)cc1	none
O=C(NC(=S)NCCc1ccccn1)c1ccco1	V1aR counter 117 | V1R ag confirm inactive | OXTR ag counter inactive
Cc1noc(C(F)(F)F)c1C(=O)NNC(=O)c1cccc(C(F)(F)F)c1	V1aR counter 20 | V1R ag confirm inactive | OXTR ag counter inactive
CC(NC(=O)Nc1ccc(Cl)c(Cl)c1)C(c1ccccc1)N1CCOCC1 (stereo unspecified)	V1aR counter 44 | V1R ag confirm 25 | OXTR ag counter inactive
Cc1cc(NCc2ccccc2)c2ccccc2n1	none (no result: TRPML3 agonist, zfTRPN1 agonist)
COc1ccc(OC)c2c1C(=O)c1ccccc1C2=O	V1aR counter 23 | V1R ag confirm 33 | OXTR ag counter 21
O=C(COc1ccc(-c2nnco2)cc1)Nc1ccc(C(F)(F)F)cc1	V1aR counter 21 (no result: TRPML3 agonist, zfTRPN1 agonist) | V1R ag confirm inactive | OXTR ag counter inactive
COc1ccc(CC2NCCC3=CC(=O)CCC32)cc1O (stereo unspecified)	none (no result: TRPML3 agonist, zfTRPN1 agonist)
CC(C)c1c(C(=O)N/N=C/c2ccoc2)nnn1-c1nonc1N	none (no result: TRPML3 agonist, zfTRPN1 agonist)
CCCCN(CC)S(=O)(=O)c1ccc(C(=O)Nc2nnc(-c3cccs3)o2)cc1	V1aR counter 26 | V1R ag confirm inactive | OXTR ag counter inactive

Screening results from PubChem BioAssay.
